Source: ChEMBL document CHEMBL2429859, “Inhibiting aberrant signal transducer and activator of transcription protein activation with tetrapodal, small molecule Src homology 2 domain binders: promising agents against multiple myeloma” (J Med Chem, 2013)
The source made the active and inactive calls. The calls are words filed in the database; no cut-off is given here.

Key:
[1] = target: T1, Signal transducer and activator of transcription 1-alpha/beta (Homo sapiens, UniProt P42224); experiment: Binding affinity to Stat1 (unknown origin) using 5-FAM-GpYLPQTV-NH2 as probe assessed as phosphopetide complex formation after 30 mins by fluorescence polarization assay
T1 sequence (P42224 whole entry): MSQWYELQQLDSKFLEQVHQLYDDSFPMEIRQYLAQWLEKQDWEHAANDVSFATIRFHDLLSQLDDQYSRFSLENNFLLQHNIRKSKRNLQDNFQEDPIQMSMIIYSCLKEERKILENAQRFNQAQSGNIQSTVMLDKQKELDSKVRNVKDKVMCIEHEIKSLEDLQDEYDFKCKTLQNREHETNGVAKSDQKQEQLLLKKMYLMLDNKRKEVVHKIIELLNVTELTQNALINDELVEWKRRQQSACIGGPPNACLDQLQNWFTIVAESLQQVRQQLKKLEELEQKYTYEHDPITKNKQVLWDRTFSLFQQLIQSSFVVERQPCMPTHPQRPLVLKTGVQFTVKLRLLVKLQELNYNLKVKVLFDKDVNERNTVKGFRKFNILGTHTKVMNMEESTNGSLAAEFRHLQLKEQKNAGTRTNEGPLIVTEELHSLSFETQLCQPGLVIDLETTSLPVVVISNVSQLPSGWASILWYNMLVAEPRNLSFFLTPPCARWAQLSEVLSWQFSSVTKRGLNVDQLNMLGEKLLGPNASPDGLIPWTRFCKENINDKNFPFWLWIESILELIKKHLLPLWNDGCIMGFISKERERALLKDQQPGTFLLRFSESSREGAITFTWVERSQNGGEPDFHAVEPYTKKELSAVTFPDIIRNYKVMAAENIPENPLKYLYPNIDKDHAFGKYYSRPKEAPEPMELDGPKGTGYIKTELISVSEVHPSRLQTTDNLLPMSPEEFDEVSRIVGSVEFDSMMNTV
How it was run: (§1)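 Fluorescence polarization. Recombinant STAT protein was incubated with the 5-FAM-GpYLPQTV-NH2 peptide probe and inhibitor for 30 min. Polarized fluorescence was plotted against inhibitor concentration, and IC50 was obtained by fitting a dose-response curve.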

[2] = target: T2, Signal transducer and activator of transcription 1-alpha/beta (Homo sapiens) (UniProt P42224); experiment: Inhibition of IFNgamma-induced Stat1 phosphorylation in serum-starved human U937 cells at 10 to 20 uM incubated for 4 hrs prior to IFNgamma induction measured after 15 mins by phopsho-flow cytometric analysis; format: cell-based; conditions: U-937
T2 sequence (whole entry): T1 sequence (P42224 whole entry)
How it was run: (§2)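 Serum-starved U937 cells were pretreated with compound for 4 h, then stimulated 15 min with IL-6 (Stat3), GM-CSF (Stat5) or IFN (Stat1). Phosphorylation of each STAT was quantified by phospho-flow cytometry.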

[3] = target: T3, Signal transducer and activator of transcription 3 (Homo sapiens, UniProt P40763); experiment: Inhibition of IL-6-induced Stat3 phosphorylation in serum-starved human U937 cells at 10 to 20 uM incubated for 4 hrs prior to IL-6 induction measured after 15 mins by phopsho-flow cytometric analysis; format: cell-based; conditions: U-937; how it was run: as §2
RPMI-8226 [4] = experiment: Induction of apoptosis in human RPMI8226 cells assessed as transformation of early apoptotic cells to late apoptotic cells measured at 48 hrs by annexin V/propidium iodide staining-based flow cytometric analysis; format: functional, cell-based
How it was run: (§3)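 Apoptosis was measured by flow cytometry of Annexin V and propidium iodide staining. Viable, early apoptotic and late apoptotic cells were scored by quadrant, with time points at 24 and 48 h.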

RPMI-8226 [5] = experiment: Induction of apoptosis in human RPMI8226 cells assessed as transformation of viable cells to early apoptotic cells measured at 24 hrs by annexin V/propidium iodide staining-based flow cytometric analysis; format: functional, cell-based; how it was run: as §3
[6] = target: T3, Signal transducer and activator of transcription 3; experiment: Inhibition of Stat3 in human JJN-3 cells assessed as downregulation of survivin protein expression; format: cell-based
How it was run: (§4)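 Treated cells were washed in cold PBS and lysed 30 min on ice in Tris-HCl pH 7.4/NaCl/EDTA/1% NP-40 with PMSF, vanadate and protease inhibitors. Lysates were Bradford-normalized, and 10-30 µg protein was run on 7-10% SDS-PAGE and transferred to PVDF. Blots were blocked in 5% BSA/TBST, probed overnight at 4 °C, then with HRP secondary, and detected by ECL.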

[7] = target: T3, Signal transducer and activator of transcription 3; experiment: Inhibition of Stat3-mediated luciferase expression in human 8226 cells after 6 hrs; format: cell-based
How it was run: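 Myeloma cells stably carried a Stat3-driven firefly luciferase reporter (puromycin-selected) and a CMV-driven Renilla luciferase internal control (hygromycin-selected), each selected for 2 weeks. After drug treatment, dual luciferase activity was read as relative luciferase units, firefly/Renilla.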

[8] = target: T3, Signal transducer and activator of transcription 3; experiment: Inhibition of Stat3 phosphorylation in human JJN-3 cells after 6 hrs by Western blot analysis; format: cell-based; how it was run: as §4
MM1.S = experiment: Cytotoxicity against human MM1S cells assessed as inhibition of cell viability after 72 hrs by MTT assay; format: functional, cell-based
How it was run: (§5)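 Myeloma lines were seeded at 1-3 x 10^4 cells per well onto compound or vehicle, in triplicate, and cultured 72 h at 37 °C in 5% CO2. Viability was measured colorimetrically by MTT assay relative to DMSO control. EC50 was fitted to a standard dose-response curve where applicable.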

XG7 = experiment: Cytotoxicity against human XG7 cells assessed as inhibition of cell viability after 72 hrs by MTT assay; format: functional, cell-based; how it was run: as §5
XG6 = experiment: Cytotoxicity against human XG6 cells assessed as inhibition of cell viability after 72 hrs by MTT assay; format: functional, cell-based; how it was run: as §5
UTMC2 = experiment: Cytotoxicity against human UTMC2 cells assessed as inhibition of cell viability after 72 hrs by MTT assay; format: functional, cell-based; how it was run: as §5
JJN-3 = experiment: Cytotoxicity against human JJN-3 cells assessed as inhibition of cell viability after 72 hrs by MTT assay; format: functional, cell-based; how it was run: as §5
NCI-H929 = experiment: Cytotoxicity against human NCI-H929 cells assessed as inhibition of cell viability after 72 hrs by MTT assay; format: functional, cell-based; how it was run: as §5
[9] = Cytotoxicity against human MDA468 cells assessed as cell viability after 72 hrs by MTS assay; format: functional, cell-based; conditions: MDA-MB-468, 72 h
How it was run: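 Cells were seeded at 1-3 x 10^4 per well into wells already holding compound or vehicle, in triplicate. Incubation was 72 h at 37 °C in 5% CO2. Viability was read by MTS colorimetry relative to DMSO control, and EC50 was fitted to a standard dose-response curve where applicable.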

[10] = target: T3, Signal transducer and activator of transcription 3; experiment: Competitive binding affinity to Stat3 SH2 domain (unknown origin) using 5-FAM-GpYLPQTV-NH2 as probe assessed as phosphopetide complex formation after 30 mins by fluorescence polarization assay; how it was run: as §1

T3 sequence (P40763 whole entry): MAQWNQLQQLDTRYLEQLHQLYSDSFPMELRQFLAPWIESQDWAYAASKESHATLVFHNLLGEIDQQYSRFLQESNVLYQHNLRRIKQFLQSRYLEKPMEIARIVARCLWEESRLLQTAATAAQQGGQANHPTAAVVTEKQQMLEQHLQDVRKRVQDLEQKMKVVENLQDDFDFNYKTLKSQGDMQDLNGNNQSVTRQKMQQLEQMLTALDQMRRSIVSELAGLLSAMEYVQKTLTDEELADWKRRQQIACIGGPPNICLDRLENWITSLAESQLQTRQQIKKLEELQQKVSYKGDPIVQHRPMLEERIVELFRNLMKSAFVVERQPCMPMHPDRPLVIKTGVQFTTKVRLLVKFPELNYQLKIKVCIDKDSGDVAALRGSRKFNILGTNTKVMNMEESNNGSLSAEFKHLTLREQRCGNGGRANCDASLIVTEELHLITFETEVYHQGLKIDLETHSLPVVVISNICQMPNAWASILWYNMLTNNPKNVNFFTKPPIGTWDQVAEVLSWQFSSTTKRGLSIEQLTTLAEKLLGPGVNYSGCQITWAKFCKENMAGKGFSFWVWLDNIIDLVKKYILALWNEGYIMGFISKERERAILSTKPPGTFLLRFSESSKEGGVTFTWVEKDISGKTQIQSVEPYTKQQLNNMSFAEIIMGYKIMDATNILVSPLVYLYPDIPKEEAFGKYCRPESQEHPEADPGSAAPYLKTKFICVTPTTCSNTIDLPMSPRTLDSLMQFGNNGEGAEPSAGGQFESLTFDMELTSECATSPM

For `O=C(O)c1ccc(N(Cc2ccc(C3CCCCC3)cc2)C(=O)CN(Cc2ccccc2C(F)(F)F)S(=O)(=O)c2c(F)c(F)c(F)c(F)c2F)cc1O`, the IC50 [1] was 10.9 µM, the inhibition [2] was “Active” and the inhibition [3] was “Active”. The Activity (RPMI-8226 [4]) was “Dose-dependent effect”, the Activity (RPMI-8226 [5]) was “Dose-dependent effect” and the inhibition [6] was “inactive”. For the same molecule, the inhibition [7] was “Dose-dependent effect”, the inhibition [8] was “Dose-dependent effect” and the inhibition (MM1.S) was “Dose-dependent effect”. For the same molecule, the inhibition (XG7) was “Dose-dependent effect”, the inhibition (XG6) was “Dose-dependent effect” and the inhibition (UTMC2) was “Dose-dependent effect”. The inhibition (JJN-3) was “Dose-dependent effect”, the inhibition (NCI-H929) was “Dose-dependent effect” and the IC50 [9] was 8.1 µM. It also gave an IC50 [10] of 12.8 µM.

For `Cc1ccc(S(=O)(=O)N(CC(=O)N(Cc2ccc(C3CCCCC3)cc2)c2ccc(C(=O)O)c(O)c2)Cc2ccccc2C(F)(F)F)cc1`, the IC50 [1] was 5.8 µM, the inhibition [2] was “Active” and the inhibition [3] was “Active”. The Activity (RPMI-8226 [4]) was “Dose-dependent effect”, the Activity (RPMI-8226 [5]) was “Dose-dependent effect” and the inhibition [6] was “inactive”. The inhibition [7] was “Dose-dependent effect”, the inhibition [8] was “Dose-dependent effect” and the inhibition (MM1.S) was “Dose-dependent effect”. For the same molecule, the inhibition (XG7) was “Dose-dependent effect”, the inhibition (XG6) was “Dose-dependent effect” and the inhibition (UTMC2) was “Dose-dependent effect”. The inhibition (JJN-3) was “Dose-dependent effect”, the inhibition (NCI-H929) was “Dose-dependent effect” and the IC50 [9] was 11 µM. The IC50 [10] was 2.8 µM.
